Screens: PubChem, several laboratories
Hits are enriched below; roughly 2.5% of the tested compounds scored in any of these assays.
SENP1 FRET inh = blocks the human SENP1 SUMO protease catalytic domain; inhibition, % at 10 µM; recombinant SENP1 catalytic domain, CyPet-SUMO1-YPet FRET cleavage; AID 624204; Q9P0U3; actives 0.21% (n = 360,000);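 active = inhibition at least 30% at 10 µM, raw YFP signal under a set limit, fluorescence ratio 0.5 to 1.5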;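 also: 0% = enzyme with DMSO and 100% = no enzyme wells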
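Assay system – human recombinant His6-tagged SENP1 catalytic domain enzyme · Input – SENP1 enzyme, 20 pM final · Buffer or medium – Tris pH 8 buffer plus EDTA, NaCl, BME, BSA, NP40, catalase · Schedule – 50 min reaction at room temperature · Technique – FRET read of cyan and yellow fluorescence · Control set – no-enzyme wells low, DMSO-plus-enzyme wells high control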
GRK2 inh = blocks RNA aptamer binding to human GRK2; P25098; bead flow cytometry, FAM-aptamer displacement from GRK2; inhibition of aptamer binding, % at 10 µM; actives 0.59% (n = 330,000);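 active = inhibition of aptamer binding above 40%, roughly 3 SD of noise, on plates passing a quality check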;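 also: median bead fluorescence of bound FAM aptamer so fluorescent compounds give negative values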
Target sequence (P25098 whole entry, looked up): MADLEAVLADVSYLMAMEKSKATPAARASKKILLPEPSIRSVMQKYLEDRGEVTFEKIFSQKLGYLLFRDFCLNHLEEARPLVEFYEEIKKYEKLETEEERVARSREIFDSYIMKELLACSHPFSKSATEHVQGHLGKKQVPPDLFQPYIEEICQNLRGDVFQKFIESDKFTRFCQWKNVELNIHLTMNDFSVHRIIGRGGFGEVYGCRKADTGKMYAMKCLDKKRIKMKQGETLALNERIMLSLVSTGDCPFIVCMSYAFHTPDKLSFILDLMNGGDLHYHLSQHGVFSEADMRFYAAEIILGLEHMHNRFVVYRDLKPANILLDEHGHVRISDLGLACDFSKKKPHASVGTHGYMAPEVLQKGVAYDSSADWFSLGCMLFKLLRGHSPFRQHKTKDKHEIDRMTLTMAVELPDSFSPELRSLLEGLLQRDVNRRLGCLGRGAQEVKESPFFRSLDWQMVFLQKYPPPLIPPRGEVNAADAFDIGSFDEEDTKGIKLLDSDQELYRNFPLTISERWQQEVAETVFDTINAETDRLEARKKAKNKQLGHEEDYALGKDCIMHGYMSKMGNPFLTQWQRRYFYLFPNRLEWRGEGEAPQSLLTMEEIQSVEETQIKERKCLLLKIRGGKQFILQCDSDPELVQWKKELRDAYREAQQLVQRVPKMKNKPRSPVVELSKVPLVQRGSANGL
B2AR ag = activates human beta-2 adrenergic receptor causing internalization; P07550; Am2.2-beta2AR cells, FAP receptor internalization, flow cytometry; actives 0.43% (n = 340,000); response, % (no concentration beside the values);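 active = response above a set limit, near 3 SD of response in nonfluorescent compounds, cut at about 42% in these data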
NadD block = blocks S. aureus nicotinate mononucleotide adenylyltransferase; purified NadD enzyme, colorimetric absorbance read-out; inhibition, % at 20 µM; actives 0.78% (n = 360,000); in the data active = inhibition above about 26%
ABHD5 PLIN5 PPI = blocks binding of human ABHD5 to perilipin-5; Q00G26+Q8WTS1; Split G. princeps luciferase complementation, luminescence, 4 h; inhibition, % at 4 µM; actives 0.78% (n = 360,000); AID 602281;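 active = inhibition above the mean inhibition across every tested compound plus 3 SD, cut at about 22% in these data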;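 also: 0% = DMSO only wells and the 100% control is not disclosed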
Active calls of the source: *; · = no result given; ! = not active in a repeat.

SMILES	SENP1 FRET inh	GRK2 inh	B2AR ag	NadD block	ABHD5 PLIN5 PPI
COC(=O)C1=C(c2ccc(C(C)=O)cc2)C[C@@H]2CC[C@H]1N2C(=O)NCc1ccc2c(c1)OCO2	3.6	2.0	-0.5	0.2	-9.4
CCOc1cc(/C=C2/C(=O)NC(=O)N(c3ccc(CC)cc3)C2=O)ccc1OC(=O)c1cccs1	-0.2	0.0	-3.9	9.3	22.0*
CN1C2CCC1CC(OC(=O)CCN1CCCC1)C2 (centres undefined)	0.7	0.0	0.7	1.1	6.2
CCN(CC)c1ccc(C=C2C(=O)N(C)C(=S)N(C)C2=O)o1	87.0*	0.0	5.2	-0.4	3.8
CCN1C(=O)/C(=C/c2ccc(N(CC)CC)cc2OC)C(=O)NC1=S	-4.3	0.0	-119.4	11.2	-2.9
O=[N+]([O-])/C=C/c1c(Cl)cccc1Cl	2.5	·	26.9	9.3	22.2*
CCOC(=O)[C@]12Cc3c(cc(OC)c(OC)c3OC)[C@H]1N(C(C)C)C(=O)c1ccccc12	0.4	·	·	-3.3	13.2
COc1cccc(N2C(=O)/C(=C/c3ccc(C)o3)C(=O)NC2=S)c1	-12.2	8.0	35.3	5.1	5.8
CCN(CC)c1ccc(/C=C2\C(=O)NC(=S)N(c3ccc(OC)cc3OC)C2=O)o1	78.3*	·	-13.6	3.8	16.0
O=C1CCC[C@@H]2C[C@@]3(C[C@@H]4CCN1[C@H]24)Nc1cc(Cl)ccc1NC3=NCc1ccccc1	0.3	·	6.2	0.2	8.4
Cc1ccc(/C=C2\C(=O)NC(=S)N(c3ccc(F)cc3)C2=O)s1	-38.7	4.0	38.9	32.0*	-5.5
C[N+](C)(N)CCOC(=O)C(O)(c1ccccc1)C1CCCCC1 (centres undefined)	2.9	0.0	97.6*	-10.4	1.8
COc1ccc(N2C(=O)/C(=C/c3ccc(N(C)C)o3)C(=O)NC2=S)cc1	69.5*	1.0	-65.6	8.5	23.0*
Cc1cccc(N2C(=O)NC(=O)/C(=C/c3ccc(-c4ccc(C(=O)O)c(Cl)c4)o3)C2=O)c1	·	4.0	·	·	·
Cc1ccc2c(c1N)C(=O)c1ccccc1C2=O	53.5*	1.0	20.6	0.7	16.5
Oc1ccc2c3c1O[C@H]1[C@@H](O)CC[C@@]4(O)[C@@H](C2)N(CC2CCC2)CC[C@]314	32.8*!	5.0	-1.9	2.0	3.3
CCN(CC)c1ccc(/C=C2\C(=O)NC(=S)N(C)C2=O)o1	86.2*	0.0	7.8	-5.9	21.8
O=C1NC(=O)N(CCc2ccc(F)cc2)C(=O)/C1=C/c1ccco1	-10.6	0.0	6.2	33.6*	0.1
O=C(CCN1CC1)OCCOC(=O)CCN1CC1	0.6	·	55.1*	-2.4	7.6
CCOP(=O)(CCP(=O)(OCC)OCC)OCC.C[CH2][Sn]([Cl])([Cl])[CH2]C	2.6	·	-18.4	-1.5	78.2*
CN1C(=O)C(=Cc2ccc(N3CCCCC3)o2)C(=O)N(C)C1=S	88.2*	0.0	-17.0	-3.6	3.7
O=C1NC(=S)N(c2ccccc2)C(=O)/C1=C/c1ccco1	-18.0	43.0*	4.1	4.9	-2.9
Cc1ccc(/C=C2\C(=O)NC(=S)N(c3ccccc3F)C2=O)s1	-56.2	3.0	70.5*	15.8	-3.4
COC(=O)C1=C(c2cccc(OC)c2OC)C[C@@H]2CC[C@H]1N2C(=O)NCc1ccco1	0.5	0.0	1.0	-0.8	12.0
Cc1ccc(/C=C2\C(=O)NC(=S)N(c3ccc(F)cc3)C2=O)o1	-11.6	29.0	17.7	6.0	0.9
SMILES	SENP1 FRET inh	GRK2 inh	B2AR ag	NadD block	ABHD5 PLIN5 PPI
CCC(C)C1NC(=O)C(NC(=O)C(CC(C)C)N(C)C(=O)C2CCCN2C(=O)C(C)O)C(C)OC(=O)C(Cc2ccc(OC)cc2)N(C)C(=O)C2CCCN2C(=O)C(CC(C)C)NC(=O)[C@H](C)C(=O)[C@H](C(C)C)OC(=O)CC1O (some centres undefined)	1.3	·	42.1*	-3.1	1.3
O=C1NC(=O)N(c2ccccc2F)C(=O)/C1=C/c1ccc(Sc2nc3ccccc3[nH]2)o1	-8.4	8.0	11.4	45.1*	-3.1
C#CCCC[C@@H]1OC(=O)CNC(=O)C([C@@H](C)CC)NC(=O)[C@@H]2CCCN2C(=O)C([C@@H](C)CC)OC(=O)[C@H](Cc2ccccc2)N(C)C(=O)[C@H](C(C)C)NC(=O)C1(C)C (some centres undefined)	1.3	·	·	-1.7	6.1
O=c1[nH]c(=O)n(-c2cccc(F)c2)c(O)c1/C=C1\C=Nc2ccccc21	3.7	0.0	44.4*	-0.4	16.4
O=C1NC(=O)N(Cc2ccco2)C(=O)/C1=C/c1ccc(-c2cccc([N+](=O)[O-])c2)o1	0.3	23.0	34.0	66.9*	19.5
O=c1[nH]c(O)c(C=Nc2ccccc2[N+](=O)[O-])c(=O)[nH]1	·	58.0*	·	·	·
CCOc1cc(C=C2C(=O)NC(=S)NC2=O)ccc1O	-15.5	·	6.1	0.6	-1.8
O=c1[nH]c(=O)n(-c2ccccc2)c(O)c1/C=C1/C(c2ccccc2)=Nc2ccccc21	-1.8	8.0	19.7	11.0	14.2
Cc1ccc(N2C(=O)NC(=O)/C(=C\c3ccc([N+](=O)[O-])o3)C2=O)cc1	·	40.0	·	·	·
COc1cc(/C=C2/C(=O)NC(=O)N(c3ccccc3)C2=O)ccc1O	-31.5	6.0	-2.0	3.5	15.4
O=C1NC(=O)N(c2ccccc2)C(=O)/C1=C/c1ccc(Sc2ccccc2)o1	-10.9	0.0	-0.4	37.4*	15.8
ClCCOCCCl	2.7	0.0	5.1	2.4	-0.8
O=C1NC(=S)NC(=O)C1=Cc1ccc2c(c1)CCN2CCCCl	-24.5	7.0	14.6	52.9*	-16.5
Cc1cc(C)cc(N2C(=O)/C(=C\c3ccc(N4CCN(C)CC4)o3)C(=O)NC2=S)c1	75.7*	3.0	-74.7	8.2	6.7
O=C1NC(=O)N(c2cccc(Cl)c2)C(=O)/C1=C\c1ccc(Sc2nc3ccccc3[nH]2)o1	-15.7	4.0	4.3	65.4*	1.0
CCOC(=O)C1CCN(/C=C2/C(=O)NC(=S)N(c3ccccc3F)C2=O)CC1	-2.1	4.0	-0.7	-3.5	-2.2
COC(=O)C1=C(c2cccc(C#N)c2)C[C@@H]2CC[C@H]1N2C(=O)NCc1ccco1	-2.2	3.0	-3.0	0.7	-1.3
COc1ccc(C(CNC(=O)CCc2ccsc2)N(C)C)cc1 (centres undefined)	0.6	0.0	-4.1	-6.4	4.6
COc1cc(/C=C(/C)[N+](=O)[O-])ccc1OCc1ccccc1Cl	1.5	0.0	48.0*	4.4	89.7*
Cc1cccc(CCNCc2cc3ccc(C)cc3[nH]c2=O)c1	-23.9	1.0	17.1	-7.2	-9.2
COc1cc2c(c(OC)c1OC)-c1ccc(SC)c(=O)cc1C(N)CC2 (centres undefined)	-0.6	·	8.6	0.8	1.9
CN(C)[C@@H]1C(=O)C(C(N)=O)=C(O)[C@@]2(O)C(=O)C3=C(O)c4c(O)cccc4[C@@](C)(O)[C@H]3[C@H](O)[C@@H]12	22.0	57.0*!	-7.0	38.5*!	-5.9
